# Sampled rows, rich in hits. Any-hit rate of the full collection: about 1.5%.
# Plk1 PBD FP: blocks phosphopeptide binding to human Plk1 polo box domain; P53350; Plk1 PBD phosphopeptide binding, fluorescence polarization; inhibition, %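 (tested at about 20 µM)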; hit rate 0.13% among 97,000; AID 693; in the data active = inhibition above about 34%, passing the limit was not always enough
# PLK1 kinase inh: blocks human PLK1 kinase activity; recombinant PLK1 kinase, TR-FRET peptide phosphorylation; inhibition, % at 10 µM; hit rate 0.53% among 97,000;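 active = inhibition of 50% or more in the single-concentration screen; inactive = inhibition below 50%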;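 note: 0% = DMSO max control and 100% = H-89 dihydrochloride min control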
# HEK293 NFkB inh: inhibitors of the PMA/ionomycin-induced NF-kB reporter in HEK293 cells. HEK-293 NF-kB luciferase reporter, luminescence. inhibition, % at 3 µM. hit rate 0.21% among 62,000. AID 465;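 active = inhibition above the mean of all tested compounds plus 3 SD, cut at about 40% in these data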;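 note: 0% = stimulated DMSO wells and 100% = 10 µM reference inhibitor 5653914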
#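 Material: HEK-293 cells with stable firefly luciferase reporter driven by four HIV NF-kB elements / Also added: PMA plus ionomycin mix as NF-kB-activating stimulus / Compound dosing: 3 µM once, 0.30% DMSO / Times: 1 h pretreatment, 16 h stimulation, 37 °C / Signal: luminescence / Evaluation: per-plate % inhibition versus controls / Benchmarks: DMSO and 10 µM reference inhibitor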
# PTK2B oligo ant: blocks oligomerization of human Pyk2 in cells; Q14289; z-score (the deposit names both 25 µM and 10 µM); AID 1347419; Q293 cells, Pyk2 FERM NanoBiT luminescence; stronger effect = lower value; hit rate 0.83% among 99,000;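 active = Z-score of -3 or lower, scaled per plate to the spread of control and sample wells; inactive = z-score above -3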;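 note: negative z-score means lost luminescence so less FERM oligomerization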
# Target sequence (Q14289 whole entry, looked up): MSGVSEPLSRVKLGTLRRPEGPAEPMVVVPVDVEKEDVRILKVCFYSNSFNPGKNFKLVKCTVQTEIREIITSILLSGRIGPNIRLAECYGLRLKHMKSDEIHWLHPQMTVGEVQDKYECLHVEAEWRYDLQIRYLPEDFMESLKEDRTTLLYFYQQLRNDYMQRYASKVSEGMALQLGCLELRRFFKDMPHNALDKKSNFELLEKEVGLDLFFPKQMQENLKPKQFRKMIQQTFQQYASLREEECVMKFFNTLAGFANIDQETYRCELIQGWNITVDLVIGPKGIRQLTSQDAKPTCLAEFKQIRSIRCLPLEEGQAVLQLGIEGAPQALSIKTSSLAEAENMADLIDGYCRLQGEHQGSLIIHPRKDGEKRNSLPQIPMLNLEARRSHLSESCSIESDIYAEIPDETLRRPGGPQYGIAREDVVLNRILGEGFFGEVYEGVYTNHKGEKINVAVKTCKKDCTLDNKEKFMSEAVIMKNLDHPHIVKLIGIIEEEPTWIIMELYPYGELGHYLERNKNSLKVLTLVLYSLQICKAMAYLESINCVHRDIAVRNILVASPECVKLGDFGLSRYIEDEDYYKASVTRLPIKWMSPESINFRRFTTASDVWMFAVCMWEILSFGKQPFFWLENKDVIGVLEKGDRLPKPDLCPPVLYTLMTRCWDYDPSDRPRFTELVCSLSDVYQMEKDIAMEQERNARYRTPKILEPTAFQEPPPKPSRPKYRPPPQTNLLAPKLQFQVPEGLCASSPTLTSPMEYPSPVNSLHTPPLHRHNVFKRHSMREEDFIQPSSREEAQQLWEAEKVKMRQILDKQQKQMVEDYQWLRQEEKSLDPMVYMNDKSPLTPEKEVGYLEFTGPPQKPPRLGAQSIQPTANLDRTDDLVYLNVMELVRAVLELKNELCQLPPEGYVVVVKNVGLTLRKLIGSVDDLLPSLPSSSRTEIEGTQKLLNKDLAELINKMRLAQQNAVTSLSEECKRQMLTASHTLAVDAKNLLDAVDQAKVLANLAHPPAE
# AP complement: alternative pathway complement inhibition, orthogonal assay; inhibition, % at 5 µM; hit rate 0.08% among 62,000; Human serum alternative complement pathway, LPS-coated ELISA, C3 deposition; tested in compound mixtures; AID 1235;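 active = inhibition above 30% in each of the two pooled mixtures holding the compound, so the lower value exceeds 30%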;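 note: 0% = serum in Mg-EGTA without compound and 100% = EDTA serum blank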
#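 Assay system: human serum alternative complement pathway, C3 deposition on LPS-coated wells; Dosing: 5 µM per compound in ten-compound mixtures; Detection: Anti-C3 ELISA, OD 450 nm; Buffer or medium: Mg2+-EGTA GVB++ buffer containing human serum at 1:15 dilution; Timing: 1 h at 37 °C; Replication: two different pools per compound.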
# HePTP inhibitor: blocks human HePTP tyrosine phosphatase; P35236; recombinant HePTP phosphatase activity, OD absorbance; inhibition, % at 20 µM; hit rate 0.64% among 110,000; in the data active = inhibition above about 50%;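 note: plate controls were vehicle for no effect and reference inhibitor for full effect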
# Numbers without * were called inactive; . = not tested or not shown.
SMILES,Plk1 PBD FP,PLK1 kinase inh,HEK293 NFkB inh,PTK2B oligo ant,AP complement,HePTP inhibitor
Cc1nn2c(=O)c(NC(=O)c3ccc(F)cc3)cnc2s1,-3,-6,9,0.89,-1,-5
COC(=O)c1ccc(-c2ccc(/C=C3/SC(NC(C)=O)=NC3=O)o2)cc1,.,.,.,.,.,-5
O=C(NC1CCCCC1)C(c1cccs1)N(Cc1cccs1)C(=O)c1cccs1 (centres undefined),-23,-15,.,-3.9*,.,.
N#Cc1ccccc1NC(=O)COc1ccccc1,.,.,.,.,.,-3
CCOC(=O)c1sc(NC(=O)CSc2nc3c(cc2C#N)CCCCCC3)c(C#N)c1C,11,-11,-6,-3.4*,6,-1
O=C1N=c2ccccc2=C1c1sc(=S)[nH]c1O,.,.,.,.,.,70*
O=C(/C=C/c1ccco1)Nc1ccc(O)cc1C(=O)O,.,.,.,.,.,98*
O=[N+]([O-])c1cc(C(F)(F)F)ccc1NCCNC(=S)Nc1ccc(Cl)cc1,1,2,.,-1.2,.,104*
CCn1nc(C)c(Cc2c(C)nn(CC)c2C)c1C,.,.,.,.,.,104*
CCOC(=O)c1c(C)[nH]c(N=Nc2cccc(OC)c2)c1C,.,.,.,.,.,103*
CCOc1ccc(C(=O)Nc2ccc(NC(=O)c3ccco3)c(Cl)c2)cc1Cl,-30,-35,.,0.67,.,.
Cc1ccccc1CNC(=O)C(C)Sc1ccc(Cl)cc1 (centres undefined),.,.,.,.,.,5
CCOc1ccc(C(=O)Nc2ccc(NC(=O)c3ccccc3)cc2)cc1[N+](=O)[O-],.,.,.,.,.,1
O=C(O)CN1C(=O)/C(=C\c2ccc(-c3cccc4c3C(=O)c3ccccc3C4=O)o2)SC1=S,.,.,.,.,.,101*
COc1ccc(C2NC(=O)NC(c3ccccc3)=C2c2nc3ccccc3s2)cc1 (centres undefined),6,-12,.,-2.9,.,.
COc1cccc(C2=CC(c3ccccc3)n3ncnc3N2)c1 (centres undefined),-5,-5,.,.,.,7
O=C(O)CC1C(=O)NCCN1Cc1ccc(F)c(F)c1 (centres undefined),-14,65*,6,.,11,10
COc1cccc(CN2CCN(S(=O)(=O)c3ccccc3)CC2)c1,.,.,.,.,.,-21
CCN1C(=O)C2(C(C#N)=C(N)Oc3n[nH]c(-c4ccc(Cl)cc4)c32)c2ccccc21 (centres undefined),17,-6,.,-3*,.,.
O=C(CC1C(=O)NCCN1C(=O)Nc1ccccc1)Nc1ccc2c(c1)OCO2 (centres undefined),8,-6,9,-1.2,3,6
O=C(COC(=O)c1c2c(nc3ccccc13)CCCC2)Nc1ccc2c(c1)OCO2,12,-6,14,-3.5*,.,-6
COc1ccc(Cl)cc1C(=O)N1CCN(c2ccccc2)CC1,.,.,.,.,.,6
O=C(NCc1ccccc1)C1COc2ccccc2O1 (centres undefined),19,-5,.,0.42,.,.
O=C(CN(c1cccc([N+](=O)[O-])c1)S(=O)(=O)c1ccccc1)NCc1ccc(Cl)cc1Cl,.,.,.,.,.,1
O=[N+]([O-])c1cncc([N+](=O)[O-])c1Nc1ccc(Cl)cn1,.,.,.,.,.,87*
SMILES,Plk1 PBD FP,PLK1 kinase inh,HEK293 NFkB inh,PTK2B oligo ant,AP complement,HePTP inhibitor
Cc1onc(-c2ccccc2)c1C(=O)Nc1nc2c(s1)CCCC2,-27,-14,-9,-3.4*,-23,3
CCN(CC)c1ccc(/C=C2/C(=O)NN(c3ccc(C)cc3)C2=O)c(O)c1,.,.,.,.,.,61*
CCOC(=O)c1c(C)n(C)c2cc(Br)c(O)c(CN(C)C)c12,.,.,.,.,.,1
COc1cc(/C=N/N(C)c2ccccc2)cc(Cl)c1O,-17,2,.,-3*,.,.
COc1ccc(/C=C/C(=O)Nc2ccc3nn(-c4ccc(F)cc4)nc3c2)cc1,.,.,.,.,.,57*
N#CCSc1nnc(COc2cccc3ccccc23)n1-c1ccccc1,-6,-7,4,-0.85,-3,10
CC(C)(C)c1ccc(S(=O)(=O)NNc2ccccc2)cc1,.,.,.,.,.,101*
CCOC(=O)C1=C(C)N=c2s/c(=C\c3ccc(NC(C)=O)cc3)c(=O)n2C1c1ccc(OC)c(OC)c1 (centres undefined),.,.,.,.,.,8
O=C(NCC(c1cccnc1)N1CCN(c2ccccc2F)CC1)OCc1ccccc1 (centres undefined),-18,-2,7,-3.1*,4,7
O=C1C(=O)c2ccc(-c3ccccc3)cc2-c2ccccc21,29,-3,.,-4.8*,.,.
Cn1c(=O)[nH]c(=O)c2c1nc(Br)n2CCOc1ccccc1,-8,-4,10,0.52,4,6
O=C(CCN1C(=O)C2C3C=CC(C3)C2C1=O)Nc1nccs1 (centres undefined),9,1,0,-0.18,-2,-10
Cc1sc2nc(CN(Cc3ccccc3)C(=O)NC3CCCCC3)[nH]c(=O)c2c1C,-9,50*,.,-3*,.,.
O=C(Nc1nnc(C2CC2)s1)C1Cc2ccccc2CN1S(=O)(=O)c1ccccc1F (centres undefined),-3,-9,.,-3.7*,.,.
CCOc1ccc(NC(=O)C2CCN(C(=O)NCc3ccccc3)CC2)cc1,12,-10,15,0.05,8,1
O=C(CN1C(=O)NC2(CCCCCCC2)C1=O)N1CCN(C(=O)c2ccco2)CC1,8,0,.,0.34,.,.
Cc1nc(Nc2ccc3c(c2)OCCO3)c2oc3ccccc3c2n1,-11,-15,6,0.24,-9,-9
CC(NC(=O)c1ccc(I)cc1)c1ccccc1 (centres undefined),.,.,.,.,.,5
CC(C)Nc1nc(NC(C)C)nc(N(C#N)CCOc2ccc(Cl)cc2Cl)n1,0,-17,.,-2.5,.,.
COCCN1C(=O)/C(=C2/C(=O)N(CC(N)=O)c3ccccc32)SC1=S,.,.,.,.,.,-12
COC(=O)c1c2nc3ccccc3sc-2cc(=O)c1N,.,.,.,.,.,68*
Cc1cccc(N(CC(=O)NCc2ccc3c(c2)OCO3)C(=O)CCC(=O)Nc2ccccn2)c1C,11,-11,6,-3.1*,-17,-5
COC(=O)C(C(=O)OC)C1=C/C(=N/S(=O)(=O)c2ccc(C)cc2)c2ccccc2C1=O,.,.,.,.,.,4
Cc1cc(C)cc(N2C(=O)NC(=O)/C(=C\c3ccc([N+](=O)[O-])o3)C2=O)c1,.,.,.,.,.,84*
Cc1cc(C)nc(NC(=O)CCC(=O)O)c1,.,.,.,.,.,0
SMILES,Plk1 PBD FP,PLK1 kinase inh,HEK293 NFkB inh,PTK2B oligo ant,AP complement,HePTP inhibitor
O=c1cc2[nH]c3ccccc3c(=O)n2nc1-c1ccccc1,13,-4,.,-3.1*,.,.
Cc1ccc(Nc2cc(C)nn2-c2nc(C)cc(=O)[nH]2)cc1,9,6,68*,-1.9,-10,0
CCOC(=O)C1=C(C)N=C2SCC(=O)N2C1c1ccc(Br)cc1 (centres undefined),.,.,.,.,.,-8
O=C(CSCC(=O)Nc1ccc(F)c([N+](=O)[O-])c1)Nc1ccccc1,.,.,.,.,.,-17
C=CS(=O)(=O)c1ccc(Oc2ccc(S(=O)(=O)C=C)cc2)cc1,.,.,81*,.,21,7
COCCn1nnnc1C(c1ccc(OC)cc1OC)N1CCN(c2ccccc2F)CC1 (centres undefined),-6,-3,8,-4.4*,17,3
CC(C)c1ccc(N2C(=O)NC(=O)/C(=C/c3ccc(Br)o3)C2=O)cc1,.,.,.,.,.,102*
COc1ccc(C2NC(=S)NC(C)=C2C(=O)OCCOc2ccccc2)cc1 (centres undefined),.,.,.,.,.,4
